Assay results taken from ChEMBL document CHEMBL3860086, “Antivirulence C-Mannosides as Antibiotic-Sparing, Oral Therapeutics for Urinary Tract Infections” (J Med Chem, 2016).
Calls of active or inactive are those of the source. No cut-off for these calls is given here.

What was measured:
[1] = target: Type 1 fimbrin D-mannose specific adhesin (Escherichia coli K-12) (UniProt P08191); assay: Inhibition of Escherichia coli UTI89 FimH assessed as decrease in hemagglutination of guinea pig red blood cells after 4 to 18 hrs
In short: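 Hemagglutination inhibition with clinical UPEC strain UTI89 and guinea pig red blood cells, run per an earlier described protocol.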

[2] = target: Type 1 fimbrin D-mannose specific adhesin (Escherichia coli K-12) (UniProt P08191); assay: Binding affinity to Escherichia coli UTI89 FimH lectin domain at 100 uM after 30 mins by SYPRO Orange-staining-based differential scanning fluorimetry
In short: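 Thermal shift (DSF) binding with FimH lectin domain (FimHL) at 10 μM, with or without 100 μM mannoside; otherwise run per an earlier described method.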

[3] = Clearance in Sprague-Dawley rat at 3 mg/kg, iv after 5 mins to 24 hrs by LC-MS/MS analysis; type: ADME, organism-based; settings: in vivo
In short: (§1)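 Rat plasma PK: mannoside concentrations in plasma followed after either a 10 mg/kg oral dose or a 3 mg/kg intravenous dose.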

[4] = Volume of distribution at steady state in Sprague-Dawley rat at 3 mg/kg, iv after 5 mins to 24 hrs by LC-MS/MS analysis; type: ADME, organism-based; settings: in vivo; in short: as §1
[5] = Oral bioavailability in Sprague-Dawley rat at 10 mg/kg after 15 mins to 24 hrs by LC-MS/MS analysis; type: ADME, organism-based; settings: in vivo; in short: as §1
[6] = Half life in simulated gut fluid (unknown origin); type: ADME
In short: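 Stability is measured in simulated gut fluid at pH 1.2.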

[7] = Half life in liver microsomes (unknown origin); type: ADME
Escherichia coli [8] = assay: (§2) Antibacterial activity against Escherichia coli UTI89 with kanamycin cassette inserted in chromosome in C3H/HeN mouse acute cystitis model assessed as decrease in bacterial burden in urinary bladder at 25 mg/kg, po administered 30 mins prior to infection measured at 6 hrs post infection relative to control; type: functional
In short: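 Female C3H/HeN mice (6–8 weeks) get 25 mg/kg mannoside by mouth in 10% cyclodextrin 30 min before infection. Infection is transurethral: 50 μL of 1–2 × 10^7 UTI89KAN under isoflurane. The inoculum is grown type 1-inducing (2 × 24 h static LB, 37 °C), washed and resuspended in PBS. At 6 h, bladders are homogenized, serially diluted and plated on LB with 50 μg/mL kanamycin for CFU.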

[9] = Drug uptake in C3H/HeN mouse urine at 50 mg/kg, po administered through gavage after 1 hr by LC-MS/MS analysis; type: ADME, organism-based; settings: in vivo
In short: (§3)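 Mouse urine PK: C3H/HeN mice given 100 μL of 10 mg/mL mannoside in 10% cyclodextrin (50 mg/kg) by oral gavage. Urine sampled at several time points over 8 h and mannoside quantified by HPLC and mass spectrometry.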

[10] = Drug uptake in C3H/HeN mouse urine at 50 mg/kg, po administered through gavage after 8 hrs by LC-MS/MS analysis; type: ADME, organism-based; settings: read-out: Drug uptake; in short: as §3
[11] = Ratio of drug level in C3H/HeN mouse urine to IC50 for Escherichia coli UTI89 FimH-mediated biofilm formation
[12] = Ratio of drug level in C3H/HeN mouse urine to EC90 for Escherichia coli UTI89 FimH-mediated hemagglutination of guinea pig red blood cells
Escherichia coli [13] = assay: as §2, with “mouse chronic” for “mouse acute”, “administered 14 days post” for “administered 30 mins prior to”, “at 12” for “at 6”, “post dose” for “post infection”; type: functional
In short: (§4)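 Female C3H/HeN mice (6–8 weeks) are infected transurethrally under isoflurane with 1–2 × 10^8 UTI89KAN (type 1-induced, PBS-washed) in 50 μL. Urine titers at day 12 select chronic infection (≥10^5). At 2 weeks, mice get oral gavage of 100 μL mannoside in 10% cyclodextrin. At set times, bladders are homogenized, serially diluted and plated on kanamycin LB for CFU.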

Escherichia coli [14] = assay: as §2, with “chronic” for “acute”, “50” for “25”, “14 days post” for “30 mins prior to”, “2” for “6”, “dose (reference value: 10^7 CFU)” for “infection relative to control”; type: functional; in short: as §4
Escherichia coli [15] = assay: as §2, with “chronic” for “acute”, “50” for “25”, “14 days post” for “30 mins prior to”, “dose (reference value: 10^7 CFU)” for “infection relative to control”; type: functional; in short: as §4
Escherichia coli [16] = assay: as §2, with “chronic” for “acute”, “50” for “25”, “14 days post” for “30 mins prior to”, “12” for “6”, “dose (reference value: 10^7 CFU)” for “infection relative to control”; type: functional; in short: as §4

Type 1 fimbrin D-mannose specific adhesin (Escherichia coli K-12), sequence (P08191 whole entry, the tested form may be a part): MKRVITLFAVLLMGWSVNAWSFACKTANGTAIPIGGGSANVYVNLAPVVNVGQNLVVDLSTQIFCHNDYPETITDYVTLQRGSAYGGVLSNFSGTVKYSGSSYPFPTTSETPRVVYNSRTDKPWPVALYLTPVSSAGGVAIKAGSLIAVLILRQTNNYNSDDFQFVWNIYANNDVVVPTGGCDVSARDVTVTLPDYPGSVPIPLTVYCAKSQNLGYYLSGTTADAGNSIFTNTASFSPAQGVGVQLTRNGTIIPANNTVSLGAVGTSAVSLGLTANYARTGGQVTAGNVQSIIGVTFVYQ

| Structure (SMILES) | EC90 [1] [nM] | Tm [2] [°C] | further results |
| --- | --- | --- | --- |
| OC[C@H]1O[C@H](n2cc(-c3ccccc3)nn2)[C@@H](O)[C@@H](O)[C@@H]1O | 32000 | – | – |
| Cc1cc(-c2ccc3ccnc(N)c3c2)ccc1O[C@H]1O[C@H](CO)[C@@H](O)[C@H](O)[C@@H]1O | 20 | 75.1 | – |
| Cc1cc(-c2ccc3cc[nH]c(=O)c3c2)ccc1O[C@H]1O[C@H](CO)[C@@H](O)[C@H](O)[C@@H]1O | 31 | 75.4 | clearance [3]: 408 mL/min/kg; Vdss [4]: 6.7 L; F [5]: 7%; half-life [6]: > 2 h; half-life [7]: > 2 h; fold change (FC) (Escherichia coli [8]): 2 |
| Cc1cc(-c2cccc3cnccc23)ccc1[C@@H](O)[C@H]1O[C@H](CO)[C@@H](O)[C@H](O)[C@@H]1O | 125 | 74.6 | – |
| Cc1cc(-c2ccc3ccnc(N)c3c2)ccc1[C@@H](O)[C@H]1O[C@H](CO)[C@@H](O)[C@H](O)[C@@H]1O | 6 | 77.7 | Activity (Escherichia coli [8]): Active |
| COC(=O)c1cccc(-c2ccc(N[C@H]3O[C@H](CO)[C@@H](O)[C@H](O)[C@@H]3O)cc2)c1 | 4000 | – | – |
| Cc1cc(-c2cccc3cnccc23)ccc1O[C@H]1O[C@H](CO)[C@@H](O)[C@H](O)[C@@H]1O | 62 | 75 | – |
| CNC(=O)c1cccc(-c2ccc([C@@H](O)[C@H]3O[C@H](CO)[C@@H](O)[C@H](O)[C@@H]3O)c(C)c2)c1 | 31 | 75.4 | concentration at 8 h [10]: 50 µM; Ratio [12]: 1600; clearance [3]: 34.9 mL/min/kg; Ratio [11]: > 10; fold change (FC) (Escherichia coli [13]): 3 |
| CNC(=O)c1cccc(-c2ccc(O[C@H]3O[C@H](COC(C)=O)[C@@H](OC(C)=O)[C@H](OC(C)=O)[C@@H]3OC(C)=O)c(C)c2)c1 | – | – | concentration at 8 h [10]: 20 µM; Activity (Escherichia coli [8]): Active; Ratio [11]: > 10; Activity (Escherichia coli [13]): Active |
| COC(=O)c1cccc(-c2ccc(NC(=O)[C@H]3O[C@H](CO)[C@@H](O)[C@H](O)[C@@H]3O)cc2)c1 | 16000 | – | – |
| O=C(NC[C@H]1O[C@H](CO)[C@@H](O)[C@H](O)[C@@H]1O)c1ccc(Br)cc1 | 16000 | – | – |
| Cc1cc(-c2ccc3c(c2)C(=O)NCC3)ccc1O[C@H]1O[C@H](CO)[C@@H](O)[C@H](O)[C@@H]1O | 32 | 75 | – |
| CNC(=O)c1cc(C(=O)NC)cc(-c2ccc(O[C@H]3O[C@H](CO)[C@@H](O)[C@H](O)[C@@H]3O)c(C)c2)c1 | 16 | – | Drug uptake [9]: Active; half-life [6]: > 2 h; half-life [7]: > 2 h; Ratio [11]: > 10; Activity (Escherichia coli [14]): 100000 CFU; Activity (Escherichia coli [15]): 10000 CFU; Activity (Escherichia coli [16]): 100000 CFU; Activity (Escherichia coli [13]): Active |
| CNC(=O)c1cccc(-c2ccc(O[C@H]3O[C@H](COP(=O)(O)O)[C@@H](O)[C@H](O)[C@@H]3O)c(C)c2)c1 | – | – | Activity (Escherichia coli [8]): Active |
| Cc1cc(-c2ccc3c(c2)C(=O)NCC3)ccc1[C@@H](O)[C@H]1O[C@H](CO)[C@@H](O)[C@H](O)[C@@H]1O | 6 | 76.5 | Activity (Escherichia coli [8]): Active |
| Cc1cc(-c2ccc3cc[nH]c(=O)c3c2)ccc1[C@@H](O)[C@H]1O[C@H](CO)[C@@H](O)[C@H](O)[C@@H]1O | 8 | 77.5 | fold change (FC) (Escherichia coli [8]): 2 |

Further lines, with some results ahead:

| EC90 [1] [nM] | Tm [2] [°C] | Structure (SMILES) | further results |
| --- | --- | --- | --- |
| 2000 | – | CNC(=O)c1cccc(-c2ccc(C[C@H]3O[C@H](CO)[C@@H](O)[C@H](O)[C@@H]3O)c(C)c2)c1 | – |
| 1000 | – | CNC(=O)c1cccc(-c2ccc(C[C@H]3O[C@H](CO)[C@@H](O)[C@H](O)[C@@H]3O)cc2)c1 | – |
| 62 | 74.5 | CNC(=O)c1cccc(-c2ccc(O[C@H]3O[C@H](CO)[C@@H](O)[C@H](O)[C@@H]3O)c(C)c2)c1 | Drug uptake [9]: Active; concentration at 8 h [10]: 1 µM; clearance [3]: 98.4 mL/min/kg; Ratio [11]: > 10 |
| 250 | 72.8 | CNC(=O)c1cccc(-c2ccc([C@@H](O)[C@H]3O[C@H](CO)[C@@H](O)[C@H](O)[C@@H]3O)cc2)c1 | – |
| 500 | 73.2 | CNC(=O)c1cccc(-c2ccc(O[C@H]3O[C@H](CO)[C@@H](O)[C@H](O)[C@@H]3O)cc2)c1 | – |
| 4000 | – | COC(=O)c1cccc(-c2ccc(S[C@H]3O[C@H](CO)[C@@H](O)[C@H](O)[C@@H]3O)cc2)c1 | – |
| 24000 | 66.4 | CNC(=O)c1cccc(-c2ccc([C@H](O)[C@H]3O[C@H](CO)[C@@H](O)[C@H](O)[C@@H]3O)c(C)c2)c1 | – |
| 24000 | 67.2 | CNC(=O)c1cccc(-c2ccc([C@H](O)[C@H]3O[C@H](CO)[C@@H](O)[C@H](O)[C@@H]3O)cc2)c1 | – |
